# According to ChEMBL document CHEMBL1127344, “Tridentate ligands containing the SNS donor atom set as a novel backbone for the development of technetium brain-imaging agents” (J Med Chem, 1994):
# What was measured:
# [1] = species: Mus musculus; test: Tested for biodistribution of compound at 30 min in mice stomach; assay type: ADME, organism-based; settings: in vivo, 0.5 h
# In short: (§1)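 Male Swiss albino mice, at least five per group, received 0.1 mL (2-3 μCi) of HPLC-purified 99mTc complex reconstituted in 50% methanol by tail vein. They were killed by cardiectomy under light ether anesthesia at set times (1-60 min pi). Organs were weighed and γ-counted against a 1% injected-dose standard to give % dose/organ. Blood and muscle were taken as 7% and 43% of body weight.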
# [2] = species: Mus musculus; test: Tested for biodistribution of compound at 10 min in mice lungs; assay type: ADME, organism-based, Lung; settings: in vivo; in short: as §1
# [3] = species: Mus musculus; test: Tested for biodistribution of compound at 1 min in mice intestine; assay type: ADME, organism-based; settings: in vivo; in short: as §1
# [4] = species: Mus musculus; test: Tested for biodistribution of compound at 5 min in mice stomach; assay type: ADME, organism-based; settings: in vivo
# In short: (§2)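 Male Swiss albino mice, at least five per group, received HPLC-purified 99mTc complex by tail vein. The complex was reconstituted in 50% methanol (0.1 mL, 2-3 μCi). Mice were killed by cardiectomy under light ether at 1-60 min pi. Organs were weighed and γ-counted against a 1% injected-dose standard to give % dose/organ. Blood and muscle were taken as 7% and 43% of body weight.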
# [5] = species: Mus musculus; test: Tested for biodistribution of compound at 60 min in mice urine; assay type: ADME, organism-based; settings: in vivo, 1 h; in short: as §2
# [6] = species: Mus musculus; test: Tested for biodistribution of compound at 1 min in mice heart; assay type: ADME, organism-based; settings: in vivo; in short: as §1
# [7] = species: Mus musculus; test: Tested for biodistribution of compound at 1 min in mice muscle; assay type: ADME, organism-based, Muscle tissue; settings: in vivo; in short: as §1
# [8] = species: Mus musculus; test: Tested for biodistribution of compound at 60 min in mice intestine; assay type: ADME, organism-based; settings: in vivo, 1 h; in short: as §2
# [9] = species: Mus musculus; test: Tested for biodistribution of compound at 5 min in mice blood; assay type: ADME, organism-based; settings: in vivo; in short: as §2
# [10] = species: Mus musculus; test: Tested for biodistribution of compound at 30 min in mice spleen; assay type: ADME, organism-based; settings: in vivo, 0.5 h; in short: as §1
# [11] = species: Mus musculus; test: Tested for biodistribution of compound at 30 min in mice iver; assay type: ADME, organism-based, Liver; settings: in vivo, 0.5 h; in short: as §1
# [12] = species: Mus musculus; test: Tested for biodistribution of compound at 30 min in mice heart; assay type: ADME, organism-based; settings: in vivo, 0.5 h; in short: as §1
# [13] = species: Mus musculus; test: Tested for biodistribution of compound at 60 min in mice lungs; assay type: ADME, organism-based, Lung; settings: in vivo, 1 h; in short: as §2
# [14] = species: Mus musculus; test: Tested for biodistribution of compound at 5 min in mice kidney; assay type: ADME, organism-based; settings: in vivo; in short: as §2
# [15] = species: Mus musculus; test: Tested for biodistribution of compound at 1 min in mice kidney; assay type: ADME, organism-based; settings: in vivo; in short: as §1
# [16] = species: Mus musculus; test: Tested for biodistribution of compound at 1 min in mice liver; assay type: ADME, organism-based; settings: in vivo; in short: as §1
# [17] = species: Mus musculus; test: Tested for biodistribution of compound at 1 min in mice stomach; assay type: ADME, organism-based; settings: in vivo; in short: as §1
# [18] = species: Mus musculus; test: Tested for biodistribution of compound at 10 min in mice spleen; assay type: ADME, organism-based; settings: in vivo; in short: as §1
# [19] = species: Mus musculus; test: Tested for biodistribution of compound at 10 min in mice urine; assay type: ADME, organism-based; settings: in vivo; in short: as §1
# [20] = species: Mus musculus; test: Tested for biodistribution of compound at 5 min in mice intestine; assay type: ADME, organism-based; settings: in vivo; in short: as §2
# [21] = species: Mus musculus; test: Tested for biodistribution of compound at 5 min in mice spleen; assay type: ADME, organism-based; settings: in vivo; in short: as §2
# [22] = species: Mus musculus; test: Tested for biodistribution of compound at 10 min in mice kidney; assay type: ADME, organism-based; settings: in vivo; in short: as §1
# [23] = species: Mus musculus; test: Tested for biodistribution of compound at 5 min in mice muscle; assay type: ADME, organism-based, Muscle tissue; settings: in vivo; in short: as §2
# [24] = species: Mus musculus; test: Tested for biodistribution of compound at 30 min in mice lungs; assay type: ADME, organism-based, Lung; settings: in vivo, 0.5 h; in short: as §1
# [25] = species: Mus musculus; test: Tested for biodistribution of compound at 30 min in mice urine; assay type: ADME, organism-based; settings: in vivo, 0.5 h; in short: as §1
# [26] = species: Mus musculus; test: Tested for biodistribution of compound at 60 min in mice stomach; assay type: ADME, organism-based; settings: in vivo, 1 h; in short: as §2
# [27] = species: Mus musculus; test: Tested for biodistribution of compound at 10 min in mice intestine; assay type: ADME, organism-based; settings: in vivo; in short: as §1
# [28] = species: Mus musculus; test: Tested for biodistribution of compound at 1 min in mice blood; assay type: ADME, organism-based; settings: in vivo; in short: as §1
# [29] = species: Mus musculus; test: Tested for biodistribution of compound at 5 min in mice iver; assay type: ADME, organism-based, Liver; settings: in vivo; in short: as §2
# [30] = species: Mus musculus; test: Tested for biodistribution of compound at 60 min in mice iver; assay type: ADME, organism-based, Liver; settings: in vivo, 1 h; in short: as §2
# [31] = species: Mus musculus; test: Tested for biodistribution of compound at 1 min in mice brain; assay type: ADME, organism-based; settings: in vivo; in short: as §1
# [32] = species: Mus musculus; test: Tested for biodistribution of compound at 60 min in mice heart; assay type: ADME, organism-based; settings: in vivo, 1 h; in short: as §2
# [33] = species: Mus musculus; test: Tested for biodistribution of compound at 30 min in mice kidney; assay type: ADME, organism-based; settings: in vivo, 0.5 h; in short: as §1
# [34] = species: Mus musculus; test: Tested for biodistribution of compound at 1 min in mice lungs; assay type: ADME, organism-based, Lung; settings: in vivo; in short: as §1
# [35] = species: Mus musculus; test: Tested for biodistribution of compound at 60 min in mice brain; assay type: ADME, organism-based; settings: in vivo, 1 h; in short: as §2
# [36] = species: Mus musculus; test: Tested for biodistribution of compound at 5 min in mice lungs; assay type: ADME, organism-based, Lung; settings: in vivo; in short: as §2
# [37] = species: Mus musculus; test: Tested for biodistribution of compound at 1 min in mice spleen; assay type: ADME, organism-based; settings: in vivo; in short: as §1
# [38] = species: Mus musculus; test: Tested for biodistribution of compound at 10 min in mice brain; assay type: ADME, organism-based; settings: in vivo; in short: as §1
# [39] = species: Mus musculus; test: Tested for biodistribution of compound at 60 min in mice blood; assay type: ADME, organism-based; settings: in vivo, 1 h; in short: as §2
# [40] = species: Mus musculus; test: Tested for biodistribution of compound at 60 min in mice spleen; assay type: ADME, organism-based; settings: in vivo, 1 h; in short: as §2
# [41] = species: Mus musculus; test: Tested for biodistribution of compound at 10 min in mice muscle; assay type: ADME, organism-based, Muscle tissue; settings: in vivo; in short: as §1
# [42] = species: Mus musculus; test: Tested for biodistribution of compound at 5 min in mice heart; assay type: ADME, organism-based; settings: in vivo; in short: as §2
# [43] = species: Mus musculus; test: Tested for biodistribution of compound at 10 min in mice blood; assay type: ADME, organism-based; settings: in vivo; in short: as §1
# [44] = species: Mus musculus; test: Tested for biodistribution of compound at 5 min in mice brain; assay type: ADME, organism-based; settings: in vivo; in short: as §2
# [45] = species: Mus musculus; test: Tested for biodistribution of compound at 10 min in mice heart; assay type: ADME, organism-based; settings: in vivo; in short: as §1
# [46] = species: Mus musculus; test: Tested for biodistribution of compound at 10 min in mice stomach; assay type: ADME, organism-based; settings: in vivo; in short: as §1
# [47] = species: Mus musculus; test: Tested for biodistribution of compound at 60 min in mice kidney; assay type: ADME, organism-based; settings: in vivo, 1 h; in short: as §2
# [48] = species: Mus musculus; test: Tested for biodistribution of compound at 10 min in mice iver; assay type: ADME, organism-based, Liver; settings: in vivo; in short: as §1
# [49] = species: Mus musculus; test: Tested for biodistribution of compound at 30 min in mice muscle; assay type: ADME, organism-based, Muscle tissue; settings: in vivo, 0.5 h; in short: as §1
# [50] = species: Mus musculus; test: Tested for biodistribution of compound at 30 min in mice intestine; assay type: ADME, organism-based; settings: in vivo, 0.5 h; in short: as §1
# [51] = species: Mus musculus; test: Tested for biodistribution of compound at 30 min in mice blood; assay type: ADME, organism-based; settings: in vivo, 0.5 h; in short: as §1
# [52] = species: Mus musculus; test: Tested for biodistribution of compound at 30 min in mice brain; assay type: ADME, organism-based; settings: in vivo, 0.5 h; in short: as §1
# [53] = species: Mus musculus; test: Tested for biodistribution of compound at 60 min in mice muscle; assay type: ADME, organism-based, Muscle tissue; settings: in vivo, 1 h; in short: as §2
substance,measurement,setting,value
"[4-methoxythio)phenolato][N,N-bis(2-mercaptoethyl)-2-(ethylthio)ethylamine] oxotechnetium",Dose/organ,[1],0.37%
same,Dose/organ,[2],1.05%
same,Dose/organ,[3],4.14%
same,Dose/organ,[4],0.73%
same,Dose/organ,[5],1.79%
same,Dose/organ,[6],4.02%
same,Dose/organ,[7],34.39%
same,Dose/organ,[8],44.3%
same,Dose/organ,[9],1.66%
same,Dose/organ,[10],0.06%
same,Dose/organ,[11],24.36%
same,Dose/organ,[12],0.11%
same,Dose/organ,[13],0.26%
same,Dose/organ,[14],2.45%
same,Dose/organ,[15],2.3%
same,Dose/organ,[16],3.58%
same,Dose/organ,[17],0.35%
same,Dose/organ,[18],0.16%
same,Dose/organ,[19],0.27%
same,Dose/organ,[20],9.31%
same,Dose/organ,[21],0.21%
same,Dose/organ,[22],1.76%
same,Dose/organ,[23],25.57%
same,Dose/organ,[24],0.52%
same,Dose/organ,[25],0.77%
same,Dose/organ,[26],1.1%
same,Dose/organ,[27],15.44%
same,Dose/organ,[28],5.77%
same,Dose/organ,[29],16.97%
same,Dose/organ,[30],18.03%
same,Dose/organ,[31],3.68%
same,Dose/organ,[32],0.05%
same,Dose/organ,[33],1.04%
same,Dose/organ,[34],5.25%
same,Dose/organ,[35],0.15%
same,Dose/organ,[36],1.52%
same,Dose/organ,[37],0.06%
same,Dose/organ,[38],1.57%
same,Dose/organ,[39],0.79%
same,Dose/organ,[40],0.03%
same,Dose/organ,[41],20.29%
same,Dose/organ,[42],0.59%
same,Dose/organ,[43],1.24%
same,Dose/organ,[44],2.43%
same,Dose/organ,[45],0.31%
same,Dose/organ,[46],1.02%
same,Dose/organ,[47],0.54%
same,Dose/organ,[48],24.79%
same,Dose/organ,[49],10.41%
same,Dose/organ,[50],43.12%
same,Dose/organ,[51],0.8%
same,Dose/organ,[52],0.39%
same,Dose/organ,[53],5.27%
